Measurements taken from BindingDB's records for doi:10.1016/j.bmc.2011.02.028 (Kinki University, 2011).
Where a name gives a salt, the structure may show the parent alone.

Test: Inhibition of rat small intestinal maltase after 30 mins
In short: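 Enzyme source was rat small-intestinal brush-border membrane vesicles suspended in 0.1 M maleate buffer, pH 6.0. Substrate solutions were maltose 74 mM (maltase), sucrose 74 mM (sucrase) and isomaltose 7.4 mM (isomaltase). Glucose was measured by glucose oxidase. IC50 was read graphically from % inhibition versus log concentration.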
`O=S(=O)([O-])OC[C@H](O)C[S@@+]1C[C@@H](O)[C@H](O)[C@H]1CO` [Salaprinol] gave an IC50 of 3.2 µM.
With `O=S(=O)([O-])O[C@H]([C@@H](O)[C@H](O)[C@@H](O)CO)[C@H](O)C[S+]1C[C@@H](O)[C@H](O)[C@H]1CO` (stereo partly drawn) [1,4-dideoxy-1,4-{(S)-[(2S,3R,4S,5R,6S)-2,4,5,6,7-pentahydroxy-3-(sulfooxy)heptyl]episulfoniumylidene}-D-arabinitol inner salt] the IC50 was > 236 µM.
In the case of `O=S(=O)([O-])O[C@@H]([C@H](O)[C@@H](O)CO)[C@H](O)C[S@@+]1C[C@@H](O)[C@H](O)[C@H]1CO` [ponkoranol], the IC50 is reported as > 100 µM.
For `O=S(=O)([O-])O[C@H]([C@@H](O)[C@@H](O)[C@@H](O)CO)[C@H](O)C[S+]1C[C@@H](O)[C@H](O)[C@H]1CO` (stereo partly drawn) [1,4-dideoxy-1,4-{(S)-[(2S,3R,4S,5S,6S)-2,4,5,6,7-pentahydroxy-3-(sulfooxy)heptyl]episulfoniumylidene}-D-arabinitol inner salt], the IC50 was 57 µM.
In the case of `O=S(=O)([O-])O[C@H]([C@@H](O)[C@@H](O)[C@H](O)CO)[C@H](O)C[S+]1C[C@@H](O)[C@H](O)[C@H]1CO` (stereo partly drawn) [1,4-dideoxy-1,4-{(S)-[(2S,3R,4S,5S,6R)-2,4,5,6,7-pentahydroxy-3-(sulfooxy)heptyl]-episulfoniumylidene}-D-arabinitol inner salt], the IC50 is reported as > 236 µM.
For `O=S(=O)([O-])O[C@H]([C@@H](O)[C@H](O)[C@H](O)CO)[C@H](O)C[S+]1C[C@@H](O)[C@H](O)[C@H]1CO` (stereo partly drawn) [1,4-dideoxy-1,4-{(S)-[(2S,3R,4S,5R,6R)-2,4,5,6,7-pentahydroxy-3-(sulfooxy)heptyl]episulfoniumylidene}-D-arabinitol inner salt], the IC50 was > 236 µM.
